According to ChEMBL document CHEMBL4325889, “Natural products hybrids: 3,5,4'-Trimethoxystilbene-5,6,7-trimethoxyflavone chimeric analogs as potential cytotoxic agents against diverse human cancer cells” (Eur J Med Chem, 2019):

Experiments:
Type in all cases: functional
ACHN = experiment: Growth inhibition of human ACHN cells at 10 uM after 48 hrs by SRB assay relative to control; conditions: read-out: GI
Method in brief: (§1)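 Screened at the National Cancer Institute by the standard NCI protocol using the sulforhodamine B assay, which measures cellular protein. Single dose of 10 µM. Result is percent growth inhibition; values above 100% mean cell number fell below the initial population. Values are the average of duplicates.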

SF-268 = experiment: Growth inhibition of human SF268 cells at 10 uM after 48 hrs by SRB assay relative to control; conditions: SF-268, 48 h, read-out: GI; method in brief: as §1
K562 = experiment: Growth inhibition of human K562 cells at 10 uM after 48 hrs by SRB assay relative to control; conditions: K562, 48 h, read-out: GI; method in brief: as §1
786-0 = experiment: Growth inhibition of human 786-0 cells at 10 uM after 48 hrs by SRB assay relative to control; conditions: 786-0, 48 h, read-out: GI; method in brief: as §1
HCT-116 = experiment: Growth inhibition of human HCT116 cells at 10 uM after 48 hrs by SRB assay relative to control; conditions: HCT-116, 48 h, read-out: GI; method in brief: as §1
CAKI-1 = experiment: Growth inhibition of human Caki1 cells at 10 uM after 48 hrs by SRB assay relative to control; conditions: CAKI-1, 48 h, read-out: GI; method in brief: as §1
SK-MEL-2 = experiment: Growth inhibition of human SK-MEL-2 cells at 10 uM after 48 hrs by SRB assay relative to control; conditions: SK-MEL-2, 48 h, read-out: GI; method in brief: as §1
NCI/ADR-RES = experiment: Growth inhibition of human NCI/ADR-RES cells at 10 uM after 48 hrs by SRB assay relative to control; conditions: read-out: GI; method in brief: as §1
SF-539 = experiment: Growth inhibition of human SF539 cells at 10 uM after 48 hrs by SRB assay relative to control; conditions: SF-539, 48 h, read-out: GI; method in brief: as §1
Hs-578T = experiment: Growth inhibition of human Hs 578T cells at 10 uM after 48 hrs by SRB assay relative to control; conditions: read-out: GI; method in brief: as §1
HL-60(TB) = experiment: Growth inhibition of human HL-60(TB) cells at 10 uM after 48 hrs by SRB assay relative to control; conditions: HL-60, 48 h, read-out: GI
Method in brief: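 Run at NCI under its standard single-dose protocol against a leukemia cell panel. Cells were exposed to 10 µM; growth was read by sulforhodamine B staining of cellular protein and expressed as % growth inhibition versus untreated control. Values above 100% mean the cell population fell below the starting count (cytocidal). Each value is the average of duplicates.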

HOP-92 = experiment: Growth inhibition of human HOP92 cells at 10 uM after 48 hrs by SRB assay relative to control; conditions: HOP-92, 48 h, read-out: GI; method in brief: as §1
Malme-3M = experiment: Growth inhibition of human MALME-3M cells at 10 uM after 48 hrs by SRB assay relative to control; conditions: read-out: GI; method in brief: as §1
MOLT-4 = experiment: Growth inhibition of human MOLT4 cells at 10 uM after 48 hrs by SRB assay relative to control; conditions: MOLT-4, 48 h, read-out: GI; method in brief: as §1
UACC-257 = experiment: Growth inhibition of human UACC257 cells at 10 uM after 48 hrs by SRB assay relative to control; conditions: UACC-257, 48 h, read-out: GI
Method in brief: (§2)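 NCI screen against its human cancer cell line panel by the standard NCI protocol, SRB protein stain. Single dose of 10 μM. Percent growth inhibition versus control; values above 100% mean the cell population fell below the starting number. Each value is the mean of duplicates.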

OVCAR-5 = experiment: Growth inhibition of human OVCAR5 cells at 10 uM after 48 hrs by SRB assay relative to control; conditions: OVCAR-5, 48 h, read-out: GI; method in brief: as §1
UO-31 = experiment: Growth inhibition of human UO31 cells at 10 uM after 48 hrs by SRB assay relative to control; conditions: UO-31, 48 h, read-out: GI; method in brief: as §2
MCF7 = experiment: Growth inhibition of human MCF7 cells at 10 uM after 48 hrs by SRB assay relative to control; conditions: MCF7, 48 h, read-out: GI; method in brief: as §1
HOP-62 = experiment: Growth inhibition of human HOP62 cells at 10 uM after 48 hrs by SRB assay relative to control; conditions: HOP-62, 48 h, read-out: GI; method in brief: as §1
SNB-75 = experiment: Growth inhibition of human SNB75 cells at 10 uM after 48 hrs by SRB assay relative to control; conditions: SNB-75, 48 h, read-out: GI; method in brief: as §2
IGROV-1 = experiment: Growth inhibition of human IGROV1 cells at 10 uM after 48 hrs by SRB assay relative to control; conditions: IGROV-1, 48 h, read-out: GI; method in brief: as §1
MDA-MB-468 = experiment: Growth inhibition of human MDA-MB-468 cells at 10 uM after 48 hrs by SRB assay relative to control; conditions: MDA-MB-468, 48 h, read-out: GI; method in brief: as §1
HCT-15 = experiment: Growth inhibition of human HCT15 cells at 10 uM after 48 hrs by SRB assay relative to control; conditions: HCT-15, 48 h, read-out: GI; method in brief: as §1
SNB-19 = experiment: Growth inhibition of human SNB19 cells at 10 uM after 48 hrs by SRB assay relative to control; conditions: SNB-19, 48 h, read-out: GI; method in brief: as §2
SN12C = experiment: Growth inhibition of human SN12C cells at 10 uM after 48 hrs by SRB assay relative to control; conditions: read-out: GI; method in brief: as §1
LOX IMVI = experiment: Growth inhibition of human LOXIMVI cells at 10 uM after 48 hrs by SRB assay relative to control; conditions: read-out: GI; method in brief: as §1
OVCAR-8 = experiment: Growth inhibition of human OVCAR8 cells at 10 uM after 48 hrs by SRB assay relative to control; conditions: OVCAR-8, 48 h, read-out: GI; method in brief: as §1
KM12 = experiment: Growth inhibition of human KM12 cells at 10 uM after 48 hrs by SRB assay relative to control; conditions: KM12, 48 h, read-out: GI; method in brief: as §1
SW-620 = experiment: Growth inhibition of human SW620 cells at 10 uM after 48 hrs by SRB assay relative to control; conditions: SW-620, 48 h, read-out: GI; method in brief: as §2
DU-145 = experiment: Growth inhibition of human DU145 cells at 10 uM after 48 hrs by SRB assay relative to control; conditions: DU-145, 48 h, read-out: GI; method in brief: as §1
RXF 393 = experiment: Growth inhibition of human RXF393 cells at 10 uM after 48 hrs by SRB assay relative to control; conditions: RXF 393, 48 h, read-out: GI; method in brief: as §1
SK-MEL-28 = experiment: Growth inhibition of human SK-MEL-28 cells at 10 uM after 48 hrs by SRB assay relative to control; conditions: SK-MEL-28, 48 h, read-out: GI; method in brief: as §1
PC-3 = experiment: Growth inhibition of human PC3 cells at 10 uM after 48 hrs by SRB assay relative to control; conditions: PC-3, 48 h, read-out: GI; method in brief: as §1
RPMI-8226 = experiment: Growth inhibition of human RPMI8226 cells at 10 uM after 48 hrs by SRB assay relative to control; conditions: RPMI-8226, 48 h, read-out: GI; method in brief: as §1

SMILES | inhibition of growth at 10 µM (ACHN) | inhibition of growth at 10 µM (SF-268) | inhibition of growth at 10 µM (K562) | inhibition of growth at 10 µM (786-0) | inhibition of growth at 10 µM (HCT-116) | inhibition of growth at 10 µM (CAKI-1) | inhibition of growth at 10 µM (SK-MEL-2) | inhibition of growth at 10 µM (NCI/ADR-RES) | inhibition of growth at 10 µM (SF-539) | inhibition of growth at 10 µM (Hs-578T) | inhibition of growth at 10 µM (HL-60(TB)) | inhibition of growth at 10 µM (HOP-92) | inhibition of growth at 10 µM (Malme-3M) | inhibition of growth at 10 µM (MOLT-4) | inhibition of growth at 10 µM (UACC-257) | inhibition of growth at 10 µM (OVCAR-5) | inhibition of growth at 10 µM (UO-31) | inhibition of growth at 10 µM (MCF7) | inhibition of growth at 10 µM (HOP-62) | inhibition of growth at 10 µM (SNB-75) | further results
COc1cc2oc(-c3cccc(NC(=O)c4ccc5c(c4)OCO5)c3)cc(=O)c2c(O)c1OC | 30.5% | 32.5% | 15% | 29.9% | 21% | 34.4% | 6.66% | 14.8% | 77.4% | 26.1% | 14% | 38.5% | 7.67% | 15.8% | 17.2% | 13.7% | 15.8% | 11.4% | 47.9% | 47.6% | inhibition of growth at 10 µM (IGROV-1): 5.56%; inhibition of growth at 10 µM (MDA-MB-468): 17.6%; inhibition of growth at 10 µM (HCT-15): 0.04%; inhibition of growth at 10 µM (SNB-19): 33.8%; inhibition of growth at 10 µM (SN12C): 9.48%; inhibition of growth at 10 µM (LOX IMVI): 5.74%; inhibition of growth at 10 µM (OVCAR-8): 37.8%; inhibition of growth at 10 µM (KM12): 1.48%; inhibition of growth at 10 µM (SW-620): -1.42%; inhibition of growth at 10 µM (DU-145): 2.12%; inhibition of growth at 10 µM (RXF 393): 32.6%; inhibition of growth at 10 µM (SK-MEL-28): 15.2%; inhibition of growth at 10 µM (PC-3): 22.6%; inhibition of growth at 10 µM (RPMI-8226): 20.6%
COc1ccc(C(=O)Nc2cccc(-c3cc(=O)c4c(O)c(OC)c(OC)cc4o3)c2)cc1 | 23.7% | 13.9% | 11.9% | 24.5% | 30.2% | 20% | 16.6% | 13.3% | 15.3% | 25.8% | 15.4% | 42.3% | 0.28% | 19.1% | 13.6% | 0.04% | 4.63% | 9.78% | 30.2% | 32.5% | inhibition of growth at 10 µM (IGROV-1): 2.38%; inhibition of growth at 10 µM (MDA-MB-468): -6.18%; inhibition of growth at 10 µM (HCT-15): 7.47%; inhibition of growth at 10 µM (SNB-19): 34.1%; inhibition of growth at 10 µM (SN12C): 25.7%; inhibition of growth at 10 µM (LOX IMVI): 6.47%; inhibition of growth at 10 µM (OVCAR-8): 35.5%; inhibition of growth at 10 µM (KM12): -0.05%; inhibition of growth at 10 µM (SW-620): 9.52%; inhibition of growth at 10 µM (DU-145): 5.4%; inhibition of growth at 10 µM (RXF 393): 4.27%; inhibition of growth at 10 µM (SK-MEL-28): 9.4%; inhibition of growth at 10 µM (PC-3): 19.6%; inhibition of growth at 10 µM (RPMI-8226): 25.2%
